Measurements as given in ChEMBL document CHEMBL4196175, “First SAR Study for Overriding NRAS Mutant Driven Acute Myeloid Leukemia” (J Med Chem, 2018).
Activity calls are given as the source filed them. The calls are words filed in the database; no cut-off is given here.

Legend:
[1] = Growth inhibition of parental mouse BA/F3 cells after 72 hrs by celltiter-glo assay; assay type: cell-based, BaF3
OCI-AML-3 [2] = assay: Growth inhibition of human OCI-AML3 cells harboring NRAS-Q61L mutant after 72 hrs by celltiter-glo assay; assay type: functional; settings: OCI-AML-3, 72 h
OCI-AML-3 [3] = assay: Growth inhibition of ACK1/GCK knockdown human OCI-AML3 cells harboring NRAS-Q61L mutant at 0.2 uM after 72 hrs by celltiter-glo assay; assay type: functional, cell-based
Mus musculus = organism: Mus musculus; assay: Inhibition of ACK1/GCK in mouse BA/F3 cells assessed as reduction in NRAS-G12D mutant-mediated cell proliferation after 72 hrs by celltiter-glo assay; assay type: cell-based
[4] = biological target: T1, Mitogen-activated protein kinase kinase kinase kinase 2 (Homo sapiens, UniProt Q12851); assay: Inhibition of GCK (unknown origin) by radiometric biochemical kinase assay
T1 sequence (Q12851 whole entry): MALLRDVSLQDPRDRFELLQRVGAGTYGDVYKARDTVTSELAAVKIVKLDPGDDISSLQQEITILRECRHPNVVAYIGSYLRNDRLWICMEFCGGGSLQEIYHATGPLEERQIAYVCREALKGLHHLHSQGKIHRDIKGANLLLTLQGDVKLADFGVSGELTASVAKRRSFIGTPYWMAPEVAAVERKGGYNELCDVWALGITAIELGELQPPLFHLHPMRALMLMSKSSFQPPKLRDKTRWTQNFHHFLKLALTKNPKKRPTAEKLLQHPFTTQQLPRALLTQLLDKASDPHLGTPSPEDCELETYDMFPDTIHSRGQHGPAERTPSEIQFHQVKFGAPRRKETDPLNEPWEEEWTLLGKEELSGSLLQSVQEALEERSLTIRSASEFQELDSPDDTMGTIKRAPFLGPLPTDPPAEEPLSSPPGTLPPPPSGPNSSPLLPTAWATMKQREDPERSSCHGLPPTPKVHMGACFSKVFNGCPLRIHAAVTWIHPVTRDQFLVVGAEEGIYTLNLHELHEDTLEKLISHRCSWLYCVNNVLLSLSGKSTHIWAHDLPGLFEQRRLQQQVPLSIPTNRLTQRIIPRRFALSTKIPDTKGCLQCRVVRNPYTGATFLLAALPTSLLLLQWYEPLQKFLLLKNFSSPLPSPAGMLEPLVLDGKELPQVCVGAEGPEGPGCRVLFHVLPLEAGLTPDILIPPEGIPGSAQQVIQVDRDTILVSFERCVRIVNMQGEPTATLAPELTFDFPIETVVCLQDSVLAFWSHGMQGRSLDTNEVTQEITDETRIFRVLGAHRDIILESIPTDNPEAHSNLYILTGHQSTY

[5] = Growth inhibition of parental human U937 cells after 72 hrs by celltiter-glo assay; assay type: cell-based, U-937
Activated CDC42 kinase 1 = Activated CDC42 kinase 1 (Homo sapiens, UniProt Q07912); assay: Inhibition of ACK1 (unknown origin) by radiometric biochemical kinase assay
[6] = Selectivity index, ratio of GI50 for parental human U937 cells to GI50 for human OCI-AML3 cells harboring NRAS-Q61L mutant
Summary of the method: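 Human AML lines OCI-AML3 (NRAS mutant) and U937 (NRAS wild-type) were exposed to inhibitors for 72 h. GI50 is the concentration giving half-maximal growth inhibition, averaged with SD (n = 3, duplicate). The index is the U937 GI50 divided by the OCI-AML3 GI50.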

OCI-AML-3 [7] = assay: Growth inhibition of ACK1/GCK knockdown human OCI-AML3 cells harboring NRAS-Q61L mutant at 0.5 uM after 72 hrs by celltiter-glo assay; assay type: functional, cell-based
CYP2D6 = CYP2D6 (Homo sapiens, UniProt P10635); assay: Inhibition of CYP2D6 (unknown origin) assessed as activity remaining at 10 uM relative to control; assay type: ADME; settings: read-out: Activity
[8] = Metabolic stability in dog liver microsomes assessed as compound remaining at 1 uM after 30 mins; assay type: ADME, Canis lupus familiaris, microsome; settings: read-out: Stability
[9] = Metabolic stability in human liver microsomes assessed as compound remaining at 1 uM after 30 mins; assay type: ADME, microsome; settings: read-out: Stability
CYP1A2 = biological target: T2, CYP1A2 (Homo sapiens, UniProt P05177); assay: Inhibition of CYP1A2 (unknown origin) assessed as activity remaining at 10 uM relative to control; assay type: ADME; settings: read-out: Activity
T2 sequence (P05177 whole entry): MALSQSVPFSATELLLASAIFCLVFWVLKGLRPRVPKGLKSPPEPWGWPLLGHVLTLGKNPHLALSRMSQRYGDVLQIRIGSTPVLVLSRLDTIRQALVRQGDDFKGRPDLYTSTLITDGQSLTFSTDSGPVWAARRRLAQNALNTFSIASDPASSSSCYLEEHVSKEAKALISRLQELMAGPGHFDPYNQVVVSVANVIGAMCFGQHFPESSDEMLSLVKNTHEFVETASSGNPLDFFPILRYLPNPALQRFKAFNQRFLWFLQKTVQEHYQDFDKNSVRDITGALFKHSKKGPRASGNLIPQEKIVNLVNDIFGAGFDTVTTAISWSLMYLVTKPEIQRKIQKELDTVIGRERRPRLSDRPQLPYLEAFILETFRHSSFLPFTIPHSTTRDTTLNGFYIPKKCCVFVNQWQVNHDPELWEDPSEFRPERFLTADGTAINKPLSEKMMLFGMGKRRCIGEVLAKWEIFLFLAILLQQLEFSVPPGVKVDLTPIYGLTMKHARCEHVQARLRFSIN

[10] = Metabolic stability in rat liver microsomes assessed as compound remaining at 1 uM after 30 mins; assay type: ADME, microsome; settings: read-out: Stability
OCI-AML-3 [11] = assay: Growth inhibition of ACK1/GCK knockdown human OCI-AML3 cells harboring NRAS-Q61L mutant at 0.05 uM after 72 hrs by celltiter-glo assay; assay type: functional, cell-based
[12] = Metabolic stability in mouse liver microsomes assessed as compound remaining at 1 uM after 30 mins; assay type: ADME, microsome; settings: read-out: Stability
CYP2C9 = CYP2C9 (Homo sapiens, UniProt P11712); assay: Inhibition of CYP2C9 (unknown origin) assessed as activity remaining at 10 uM relative to control; assay type: ADME; settings: read-out: Activity
CYP3A4 = CYP3A4 (Homo sapiens, UniProt P08684); assay: Inhibition of CYP3A4 (unknown origin) assessed as activity remaining at 10 uM relative to control; assay type: ADME; settings: read-out: Activity
CYP3A4, sequence (P08684 whole entry): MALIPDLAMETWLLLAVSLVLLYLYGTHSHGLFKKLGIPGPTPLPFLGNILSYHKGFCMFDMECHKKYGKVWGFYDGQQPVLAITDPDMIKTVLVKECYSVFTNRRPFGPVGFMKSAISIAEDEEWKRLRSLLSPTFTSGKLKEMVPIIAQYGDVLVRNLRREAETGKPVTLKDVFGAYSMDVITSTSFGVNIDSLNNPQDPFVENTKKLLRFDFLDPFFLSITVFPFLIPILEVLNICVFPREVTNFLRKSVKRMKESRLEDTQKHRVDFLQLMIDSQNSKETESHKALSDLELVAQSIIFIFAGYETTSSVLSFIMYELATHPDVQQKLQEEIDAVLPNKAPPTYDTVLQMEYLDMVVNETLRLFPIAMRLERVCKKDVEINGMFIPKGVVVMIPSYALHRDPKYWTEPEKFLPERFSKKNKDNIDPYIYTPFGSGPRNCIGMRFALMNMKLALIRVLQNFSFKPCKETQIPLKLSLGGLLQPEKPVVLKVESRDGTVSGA

Activated CDC42 kinase 1, sequence (Q07912 whole entry): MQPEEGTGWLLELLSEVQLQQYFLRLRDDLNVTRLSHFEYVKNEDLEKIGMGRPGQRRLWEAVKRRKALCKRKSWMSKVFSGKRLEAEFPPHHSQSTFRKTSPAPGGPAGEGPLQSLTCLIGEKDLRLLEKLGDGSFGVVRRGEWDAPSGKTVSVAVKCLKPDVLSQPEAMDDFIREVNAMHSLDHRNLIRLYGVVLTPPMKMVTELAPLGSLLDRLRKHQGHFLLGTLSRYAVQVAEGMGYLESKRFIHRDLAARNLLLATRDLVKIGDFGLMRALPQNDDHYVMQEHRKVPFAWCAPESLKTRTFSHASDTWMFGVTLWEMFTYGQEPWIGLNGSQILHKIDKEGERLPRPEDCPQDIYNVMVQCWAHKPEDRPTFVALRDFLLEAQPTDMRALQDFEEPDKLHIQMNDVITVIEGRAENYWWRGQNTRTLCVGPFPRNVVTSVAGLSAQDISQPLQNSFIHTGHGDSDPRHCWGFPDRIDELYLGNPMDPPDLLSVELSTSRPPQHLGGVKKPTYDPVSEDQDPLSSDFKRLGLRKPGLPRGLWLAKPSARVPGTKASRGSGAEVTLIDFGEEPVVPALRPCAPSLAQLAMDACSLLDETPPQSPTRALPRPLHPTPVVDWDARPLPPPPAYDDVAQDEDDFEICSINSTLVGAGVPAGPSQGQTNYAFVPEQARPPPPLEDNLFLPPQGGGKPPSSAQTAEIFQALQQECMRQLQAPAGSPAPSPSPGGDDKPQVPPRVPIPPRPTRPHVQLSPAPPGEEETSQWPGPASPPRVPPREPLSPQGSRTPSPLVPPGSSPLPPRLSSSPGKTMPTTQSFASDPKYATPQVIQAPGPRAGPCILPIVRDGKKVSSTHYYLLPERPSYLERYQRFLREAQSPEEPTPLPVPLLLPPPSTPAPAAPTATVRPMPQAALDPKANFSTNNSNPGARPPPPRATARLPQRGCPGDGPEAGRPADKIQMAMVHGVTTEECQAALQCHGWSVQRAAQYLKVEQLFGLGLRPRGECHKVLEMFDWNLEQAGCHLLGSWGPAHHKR
CYP2C9, sequence (P11712 whole entry): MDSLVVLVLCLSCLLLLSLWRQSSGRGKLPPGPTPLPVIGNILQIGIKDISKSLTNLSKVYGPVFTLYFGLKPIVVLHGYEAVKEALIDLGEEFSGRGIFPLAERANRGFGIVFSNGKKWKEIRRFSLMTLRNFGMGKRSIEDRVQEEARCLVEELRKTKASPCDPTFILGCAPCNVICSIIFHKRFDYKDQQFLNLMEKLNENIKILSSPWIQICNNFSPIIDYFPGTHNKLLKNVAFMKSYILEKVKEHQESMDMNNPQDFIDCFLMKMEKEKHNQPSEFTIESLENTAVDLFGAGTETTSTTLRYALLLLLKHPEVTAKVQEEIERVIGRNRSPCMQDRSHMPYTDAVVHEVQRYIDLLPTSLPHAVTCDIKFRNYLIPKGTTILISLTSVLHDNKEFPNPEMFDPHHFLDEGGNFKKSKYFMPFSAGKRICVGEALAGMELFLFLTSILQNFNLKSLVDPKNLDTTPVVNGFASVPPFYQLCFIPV
CYP2D6, sequence (P10635 whole entry): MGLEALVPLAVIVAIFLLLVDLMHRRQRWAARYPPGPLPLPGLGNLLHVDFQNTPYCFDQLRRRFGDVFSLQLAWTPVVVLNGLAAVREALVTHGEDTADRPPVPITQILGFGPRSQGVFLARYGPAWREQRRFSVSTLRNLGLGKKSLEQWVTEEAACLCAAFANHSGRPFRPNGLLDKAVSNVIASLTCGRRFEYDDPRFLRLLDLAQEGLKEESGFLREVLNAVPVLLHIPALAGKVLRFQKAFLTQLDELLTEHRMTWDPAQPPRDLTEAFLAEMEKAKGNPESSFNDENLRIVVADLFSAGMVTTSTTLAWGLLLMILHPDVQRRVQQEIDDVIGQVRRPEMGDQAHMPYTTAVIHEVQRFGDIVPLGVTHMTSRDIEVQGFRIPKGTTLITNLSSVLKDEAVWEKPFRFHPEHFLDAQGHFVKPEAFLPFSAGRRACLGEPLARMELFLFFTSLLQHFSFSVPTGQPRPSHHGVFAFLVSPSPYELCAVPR

SMILES | GI50 at 72 h [1] [nM] | GI50 (OCI-AML-3 [2]) [nM] | growth inhibition (GI) (OCI-AML-3 [3]) | GI50 (Mus musculus) [nM] | IC50 [4] [nM] | GI50 at 72 h [5] [nM] | IC50 (Activated CDC42 kinase 1) [nM] | RatioGI50 [6] | growth inhibition (GI) (OCI-AML-3 [7]) | activity at 10 µM (CYP2D6) [%] | remaining at 0.5 h, 1 µM [8] [%] | remaining at 0.5 h, 1 µM [9] [%] | activity at 10 µM (CYP1A2) [%] | remaining at 0.5 h, 1 µM [10] [%] | growth inhibition (GI) (OCI-AML-3 [11]) | remaining at 0.5 h, 1 µM [12] [%] | activity at 10 µM (CYP2C9) [%] | activity at 10 µM (CYP3A4) [%]
Cc1ccc(Nc2ncc3c(n2)N(C)C(=O)N(c2cc(NC(=O)c4cc(N5CCC(O)CC5)cc(C(F)(F)F)c4)ccc2C)C3)cn1 | 671 | 143 | Active | 118 | 72 | 2180 | 40 |  |  |  |  |  |  |  |  |  |  | 
Cc1ccc(NC(=O)c2cccc(C(F)(F)F)c2)cc1N1Cc2cnc(NC3CCCCC3)nc2N(C)C1=O | 5220 |  |  | 2450 | 925 |  | 60 |  |  |  |  |  |  |  |  |  |  | 
Cc1ccc(Nc2ncc3c(n2)N(C)C(=O)N(c2cc(NC(=O)c4ccc(-n5cccc5)c(C(F)(F)F)c4)ccc2C)C3)cn1 | 317 | 267 | Active | 69 | 24 | > 25000 | 10 | 100 |  |  |  |  |  |  |  |  |  | 
Cc1cc(Nc2ncc3c(n2)N(C)C(=O)N(c2cc(NC(=O)c4ccc(CN5CCC(N(C)C)C5)c(C(F)(F)F)c4)ccc2C)C3)n(C)n1 (stereo not given) | 509 |  |  | 123 | 17 |  | 11 |  |  |  |  |  |  |  |  |  |  | 
Cc1ccc(NC(=O)c2cccc(C(F)(F)F)c2)cc1N1Cc2cnc(NC3CC3)nc2N(C)C1=O | 5060 |  |  | 547 | 42 |  | 35 |  |  |  |  |  |  |  |  |  |  | 
Cc1ccc(NC(=O)c2ccc(CN3CCC(N(C)C)C3)c(C(F)(F)F)c2)cc1N1Cc2cnc(Nc3cnn(C)c3)nc2N(C)C1=O (stereo not given) | 414 |  |  | 68 | 8 |  | 25 |  |  |  |  |  |  |  |  |  |  | 
Cc1ccc(Nc2ncc3c(n2)N(C)C(=O)N(c2cc(NC(=O)c4cc(N5CCOCC5)cc(C(F)(F)F)c4)ccc2C)C3)cn1 | 1650 | 260 | Active | 284 | 45 | 2800 | 26 |  |  |  |  |  |  |  |  |  |  | 
Cc1ccc(Nc2ncc3c(n2)N(C)C(=O)N(c2cc(NC(=O)c4cc(-n5cnc(C)c5)cc(C(F)(F)F)c4)ccc2C)C3)cn1 | > 5000 |  |  | 238 | 27 |  | 53 |  |  |  |  |  |  |  |  |  |  | 
Cc1ccc(NC(=O)c2cccc(C(F)(F)F)c2)cc1N1Cc2cnc(NCCO)nc2N(C)C1=O | 3290 | 367 |  | 290 | 33 | 8530 | 21 |  | Active |  |  |  |  |  |  |  |  | 
CC(=O)N1CCN(c2ccc(Nc3ncc4c(n3)N(C)C(=O)N(c3cc(NC(=O)c5ccc(CN6CCC(N(C)C)C6)c(C(F)(F)F)c5)ccc3C)C4)cn2)CC1 (stereo not given) | 187 |  |  | 41 | 16 |  | 25 |  |  |  |  |  |  |  |  |  |  | 
Cc1ccc(Nc2ncc3c(n2)N(C)C(=O)N(c2cc(NC(=O)c4ccc(CN5CCN(C)CC5)c(C(F)(F)F)c4)ccc2C)C3)cn1 | 818 |  |  | 316 | 5 |  | 26 |  |  |  |  |  |  |  |  |  |  | 
CCN1CCN(c2ccc(Nc3ncc4c(n3)N(C)C(=O)N(c3cc(NC(=O)c5cccc(C(F)(F)F)c5)ccc3C)C4)cc2)CC1 | 559 | 40 |  | 83 | 8 | 839 | 20 |  |  | 79.8 | 21.3 | 46.7 | 92.1 | 19.7 | Active | 20.9 | 34.3 | > 100
CCN1CCN(C(=O)c2ccc(Nc3ncc4c(n3)N(C)C(=O)N(c3cc(NC(=O)c5ccc(CN6CCC(N(C)C)C6)c(C(F)(F)F)c5)ccc3C)C4)cn2)CC1 (stereo not given) | 704 |  |  | 94 | 14 |  | 21 |  |  |  |  |  |  |  |  |  |  | 
Cc1ccc(Nc2ncc3c(n2)N(C)C(=O)N(c2cc(NC(=O)c4ccccc4)ccc2C)C3)cn1 | 2700 |  |  | 1470 | 1080 |  | 21 |  |  |  |  |  |  |  |  |  |  | 
Cc1ccc(NC(=O)c2cccc(C(F)(F)F)c2)cc1N1Cc2cnc(Nc3cnn(C)c3)nc2N(C)C1=O | 352 | 42 |  | 100 | 6 | 1120 | 20 |  |  | 78.8 | 71.3 | 78.8 | 88 | 98.4 | Active | 73.3 | 42.9 | > 100
Cc1ccc(Nc2ncc3c(n2)N(C)C(=O)N(c2cc(NC(=O)c4ccc(C)c(C(F)(F)F)c4)ccc2C)C3)cn1 | 870 | 394 |  | 387 | 39 | 19400 | 20 |  | Active |  |  |  |  |  |  |  |  | 
Cc1ccc(NC(=O)c2cccc(C(F)(F)F)c2)cc1N1Cc2cnc(Nc3ccccc3)nc2N(C)C1=O | 1790 |  |  | 380 | 47 |  | 37 |  |  |  |  |  |  |  |  |  |  | 
CCN1CCN(c2ccc(Nc3ncc4c(n3)N(C)C(=O)N(c3cc(NC(=O)c5cccc(C(F)(F)F)c5)ccc3C)C4)cn2)CC1 | 264 | 30 |  | 71 | 7 | 1410 | 28 |  |  | 68 | 21.4 | 29.8 | 89.7 | 19.2 | Active | 21.2 | 23 | > 100
Cc1ccc(Nc2ncc3c(n2)N(C)C(=O)N(c2cc(NC(=O)c4ccc(N5CCN(C)CC5)c(C(F)(F)F)c4)ccc2C)C3)cn1 | 685 |  |  | 341 | 10 |  | 28 |  |  |  |  |  |  |  |  |  |  | 
